pIC50: −log10 of the molar value.
Experiments:
[1] = target: T1, Disintegrin and metalloproteinase domain-containing protein 17 (Homo sapiens, UniProt P78536); experiment: Inhibition of recombinant human ADAM-17 using Mca-Lys-Pro-Leu-Gly-Leu-Dap(Dnp)-Ala-Arg-NH2 as substrate incubated for 30 mins measured every 15 secs for 20 mins by fluorimetric assay
In short: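 Enzyme at 5 nM final was preincubated with inhibitor for 30 min at 37 °C in Tris 25 mM pH 9, ZnCl2 25 µM, 0.005% Brij-35. Substrate was at 2 µM final. Fluorescence increase (ex 325/em 400 nm) gave initial rates, in duplicate. IC50 was derived from vi/vo = 1/(1+[I]/IC50).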

[2] = target: T1, Disintegrin and metalloproteinase domain-containing protein 17; experiment: Inhibition of ADAM-17 in human A2780 cells assessed as inhibition of EGF-induced sALCAM release incubated for 30 mins prior to EGF induction measured after 18 hrs by ELISA; type: cell-based
[3] = target: Matrix metalloproteinase-9 (Homo sapiens, UniProt P14780); experiment: Inhibition of recombinant human MMP-9 using Mca-Lys-Pro-Leu-Gly-Leu-Dap(Dnp)-Ala-Arg-NH2 as substrate incubated for 4 hrs measured every 15 secs for 20 mins by fluorimetric assay
Chain of Matrix metalloproteinase-9 (P14780 whole entry): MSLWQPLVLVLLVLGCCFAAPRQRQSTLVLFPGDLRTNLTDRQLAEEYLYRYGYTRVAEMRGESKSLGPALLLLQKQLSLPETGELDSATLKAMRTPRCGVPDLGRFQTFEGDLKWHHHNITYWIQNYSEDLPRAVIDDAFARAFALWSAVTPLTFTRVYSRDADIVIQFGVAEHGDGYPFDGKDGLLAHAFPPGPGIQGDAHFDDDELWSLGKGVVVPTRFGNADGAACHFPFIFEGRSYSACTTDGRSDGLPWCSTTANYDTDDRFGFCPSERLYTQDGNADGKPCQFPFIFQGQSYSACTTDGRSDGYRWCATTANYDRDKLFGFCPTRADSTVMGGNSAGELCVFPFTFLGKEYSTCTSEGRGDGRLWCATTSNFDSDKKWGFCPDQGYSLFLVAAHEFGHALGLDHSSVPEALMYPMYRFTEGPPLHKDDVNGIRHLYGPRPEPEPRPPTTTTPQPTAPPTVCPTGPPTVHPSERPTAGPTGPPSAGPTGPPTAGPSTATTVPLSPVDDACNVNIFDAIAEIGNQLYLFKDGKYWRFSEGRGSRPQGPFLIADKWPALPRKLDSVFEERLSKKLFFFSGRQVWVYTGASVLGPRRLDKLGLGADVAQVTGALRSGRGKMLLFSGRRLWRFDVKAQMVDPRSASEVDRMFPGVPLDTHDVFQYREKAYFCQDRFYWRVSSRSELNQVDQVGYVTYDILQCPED
In short: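 Pro-MMP-9 was activated with 1 mM APMA for 1 h at 37 °C and used at 1.3 nM final. Inhibitor was incubated with enzyme for 4 h at 25 °C in Tris 50 mM pH 7.5, NaCl 150 mM, CaCl2 10 mM, 0.05% Brij-35, 1% DMSO. Substrate was at 2 µM final, ex 325/em 400 nm, in duplicate. IC50 was obtained from vi/vo = 1/(1+[I]/IC50).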

[4] = target: T1, Disintegrin and metalloproteinase domain-containing protein 17; experiment: Inhibition of ADAM-17 in human SKOV3 cells transfected with luciferase gene assessed as inhibition of EGF-induced sALCAM release incubated for 30 mins prior to EGF induction measured after 18 hrs by ELISA; type: cell-based, SK-OV-3
Interstitial collagenase = target: T2, Interstitial collagenase (Homo sapiens, UniProt P03956); experiment: Inhibition of recombinant human MMP-1 using Mca-Lys-Pro-Leu-Gly-Leu-Dap(Dnp)-Ala-Arg-NH2 as substrate incubated for 4 hrs measured every 15 secs for 20 mins by fluorimetric assay
T2 sequence (P03956 whole entry): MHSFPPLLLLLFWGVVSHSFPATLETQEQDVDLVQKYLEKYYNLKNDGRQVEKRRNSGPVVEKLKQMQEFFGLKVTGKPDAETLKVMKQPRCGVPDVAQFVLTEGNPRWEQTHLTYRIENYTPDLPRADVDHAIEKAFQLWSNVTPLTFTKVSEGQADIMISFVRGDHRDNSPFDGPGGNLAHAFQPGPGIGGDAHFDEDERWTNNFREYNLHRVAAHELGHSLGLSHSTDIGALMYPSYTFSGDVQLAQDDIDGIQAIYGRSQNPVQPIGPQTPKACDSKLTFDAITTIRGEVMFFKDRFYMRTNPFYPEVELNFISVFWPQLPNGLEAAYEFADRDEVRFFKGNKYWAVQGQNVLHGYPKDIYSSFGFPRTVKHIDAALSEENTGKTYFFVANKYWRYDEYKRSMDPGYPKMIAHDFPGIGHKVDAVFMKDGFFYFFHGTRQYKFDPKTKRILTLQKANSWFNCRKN
In short: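 Pro-MMP-1 was activated with 2 mM APMA for 2 h at 37 °C. Enzyme (2.0 nM final) was incubated with inhibitor in Tris 50 mM pH 7.5, NaCl 150 mM, CaCl2 10 mM, 0.05% Brij-35, 1% DMSO for 4 h at 25 °C. Substrate was added at 2 µM final. Fluorescence (ex 325/em 400 nm) was read for initial rates, in duplicate. IC50 came from vi/vo = 1/(1+[I]/IC50).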

[5] = target: T1, Disintegrin and metalloproteinase domain-containing protein 17; experiment: Inhibition of ADAM-17 in human A2780 cells assessed as inhibition of pervanadate-induced sALCAM release incubated for 30 mins prior to pervanadate induction measured after 90 mins by ELISA; type: cell-based
[6] = target: Matrix metalloproteinase-14 (Homo sapiens, UniProt P50281); experiment: Inhibition of recombinant human MMP-14 catalytic domain using Mca-Lys-Pro-Leu-Gly-Leu-Dap(Dnp)-Ala-Arg-NH2 as substrate incubated for 4 hrs measured every 15 secs for 20 mins by fluorimetric assay
In short: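 MMP-14 catalytic domain was used at 1.0 nM final with no activation step. It was incubated with inhibitor for 4 h at 25 °C in Tris 50 mM pH 7.5 buffer with NaCl 150 mM, CaCl2 10 mM, 0.05% Brij-35 and 1% DMSO. Substrate was at 2 µM final, ex 325/em 400 nm, duplicate wells. IC50 was fitted by vi/vo = 1/(1+[I]/IC50).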

[7] = target: T1, Disintegrin and metalloproteinase domain-containing protein 17; experiment: Inhibition of ADAM-17 in human A2774 cells assessed as inhibition of pervanadate-induced sALCAM release incubated for 30 mins prior to pervanadate induction measured after 90 mins by ELISA; type: cell-based
[8] = target: T1, Disintegrin and metalloproteinase domain-containing protein 17; experiment: Inhibition of ADAM-17 in human SKOV3 cells transfected with luciferase gene assessed as inhibition of pervanadate-induced sALCAM release incubated for 30 mins prior to pervanadate induction measured after 90 mins by ELISA; type: cell-based, SK-OV-3
[9] = Cytotoxicity against human A2774 cells assessed as cell viability at 0.01 to 10 uM after 24 to 72 hrs by MTT assay; type: cell-based; settings: a2774, 10 µM
[10] = target: T3, Disintegrin and metalloproteinase domain-containing protein 10 (Homo sapiens, UniProt O14672); experiment: Inhibition of recombinant human ADAM-10 using Mca-Lys-Pro-Leu-Gly-Leu-Dap(Dnp)-Ala-Arg-NH2 as substrate incubated for 1 hr measured every 15 secs for 20 mins by fluorimetric assay
T3 sequence (O14672 whole entry): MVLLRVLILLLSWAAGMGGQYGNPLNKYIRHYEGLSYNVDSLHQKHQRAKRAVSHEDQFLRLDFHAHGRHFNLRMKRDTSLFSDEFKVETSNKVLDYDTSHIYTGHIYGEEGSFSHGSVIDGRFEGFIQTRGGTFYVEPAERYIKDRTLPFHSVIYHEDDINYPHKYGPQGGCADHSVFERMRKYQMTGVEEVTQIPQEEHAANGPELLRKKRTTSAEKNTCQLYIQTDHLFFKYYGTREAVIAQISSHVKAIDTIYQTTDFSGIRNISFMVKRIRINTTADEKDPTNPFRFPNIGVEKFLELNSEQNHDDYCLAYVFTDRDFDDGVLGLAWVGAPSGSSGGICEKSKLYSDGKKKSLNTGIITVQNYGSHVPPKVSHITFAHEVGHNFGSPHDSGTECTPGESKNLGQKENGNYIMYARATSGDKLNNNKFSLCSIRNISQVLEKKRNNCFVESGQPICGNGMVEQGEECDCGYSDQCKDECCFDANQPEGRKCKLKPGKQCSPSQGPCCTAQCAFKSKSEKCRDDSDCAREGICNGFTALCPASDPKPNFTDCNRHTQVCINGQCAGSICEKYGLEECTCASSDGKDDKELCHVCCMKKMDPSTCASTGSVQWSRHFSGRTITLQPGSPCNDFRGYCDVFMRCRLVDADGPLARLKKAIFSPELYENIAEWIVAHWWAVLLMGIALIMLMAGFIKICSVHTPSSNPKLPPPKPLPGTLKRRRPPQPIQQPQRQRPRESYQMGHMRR
In short: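 Enzyme at 20 nM final was preincubated with inhibitor for 1 h at 37 °C in pH 9 buffer (Tris 25 mM, ZnCl2 25 µM, 0.005% Brij-35). Substrate was at 10 µM final. Fluorescence (ex 325/em 400 nm) was followed for initial velocity, in duplicate. IC50 was calculated with vi/vo = 1/(1+[I]/IC50).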

[11] = target: T1, Disintegrin and metalloproteinase domain-containing protein 17; experiment: Inhibition of ADAM-17 in human A2774 cells assessed as inhibition of EGF-induced sALCAM release incubated for 30 mins prior to EGF induction measured after 18 hrs by ELISA; type: cell-based
SK-OV-3 = experiment: Cytotoxicity against human SKOV3 cells transfected with luciferase gene assessed as cell viability at 0.01 to 10 uM after 24 to 72 hrs by MTT assay; type: cell-based; settings: sk-ov-3, 10 µM
A2780 = experiment: Cytotoxicity against human A2780 cells assessed as cell viability at 0.01 to 10 uM after 24 to 72 hrs by MTT assay; type: cell-based; settings: a2780, 10 µM
[12] = target: 72 kDa type IV collagenase (Homo sapiens, UniProt P08253); experiment: Inhibition of recombinant human MMP-2 using Mca-Lys-Pro-Leu-Gly-Leu-Dap(Dnp)-Ala-Arg-NH2 as substrate incubated for 4 hrs measured every 15 secs for 20 mins by fluorimetric assay
Chain of 72 kDa type IV collagenase (P08253 whole entry): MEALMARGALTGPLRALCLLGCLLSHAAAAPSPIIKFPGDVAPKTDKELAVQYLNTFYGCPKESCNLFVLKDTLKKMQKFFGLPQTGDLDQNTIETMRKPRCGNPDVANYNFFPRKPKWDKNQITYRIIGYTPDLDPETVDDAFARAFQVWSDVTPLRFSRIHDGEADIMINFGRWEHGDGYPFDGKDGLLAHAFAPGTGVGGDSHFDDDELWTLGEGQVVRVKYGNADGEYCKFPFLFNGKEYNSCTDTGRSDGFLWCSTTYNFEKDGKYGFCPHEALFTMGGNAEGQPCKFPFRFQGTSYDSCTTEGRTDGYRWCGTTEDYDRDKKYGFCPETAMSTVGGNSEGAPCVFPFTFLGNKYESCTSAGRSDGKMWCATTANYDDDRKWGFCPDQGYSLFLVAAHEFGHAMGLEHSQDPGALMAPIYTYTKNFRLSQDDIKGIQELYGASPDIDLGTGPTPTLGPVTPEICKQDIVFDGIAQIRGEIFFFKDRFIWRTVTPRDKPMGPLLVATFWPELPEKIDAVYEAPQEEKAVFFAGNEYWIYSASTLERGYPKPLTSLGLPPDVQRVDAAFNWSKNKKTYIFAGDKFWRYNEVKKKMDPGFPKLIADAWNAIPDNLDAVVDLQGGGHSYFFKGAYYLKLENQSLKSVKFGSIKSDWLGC
In short: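 Pro-MMP-2 was activated with 2 mM APMA for 1 h at 37 °C and used at 0.56 nM final. It was preincubated with inhibitor for 4 h at 25 °C in Tris 50 mM pH 7.5 buffer containing NaCl, CaCl2, Brij-35 and 1% DMSO. Substrate was at 2 µM final, ex 325/em 400 nm, run in duplicate. IC50 was taken from initial-velocity ratios, vi/vo = 1/(1+[I]/IC50).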

T1 sequence (P78536 whole entry, the tested form may be a part): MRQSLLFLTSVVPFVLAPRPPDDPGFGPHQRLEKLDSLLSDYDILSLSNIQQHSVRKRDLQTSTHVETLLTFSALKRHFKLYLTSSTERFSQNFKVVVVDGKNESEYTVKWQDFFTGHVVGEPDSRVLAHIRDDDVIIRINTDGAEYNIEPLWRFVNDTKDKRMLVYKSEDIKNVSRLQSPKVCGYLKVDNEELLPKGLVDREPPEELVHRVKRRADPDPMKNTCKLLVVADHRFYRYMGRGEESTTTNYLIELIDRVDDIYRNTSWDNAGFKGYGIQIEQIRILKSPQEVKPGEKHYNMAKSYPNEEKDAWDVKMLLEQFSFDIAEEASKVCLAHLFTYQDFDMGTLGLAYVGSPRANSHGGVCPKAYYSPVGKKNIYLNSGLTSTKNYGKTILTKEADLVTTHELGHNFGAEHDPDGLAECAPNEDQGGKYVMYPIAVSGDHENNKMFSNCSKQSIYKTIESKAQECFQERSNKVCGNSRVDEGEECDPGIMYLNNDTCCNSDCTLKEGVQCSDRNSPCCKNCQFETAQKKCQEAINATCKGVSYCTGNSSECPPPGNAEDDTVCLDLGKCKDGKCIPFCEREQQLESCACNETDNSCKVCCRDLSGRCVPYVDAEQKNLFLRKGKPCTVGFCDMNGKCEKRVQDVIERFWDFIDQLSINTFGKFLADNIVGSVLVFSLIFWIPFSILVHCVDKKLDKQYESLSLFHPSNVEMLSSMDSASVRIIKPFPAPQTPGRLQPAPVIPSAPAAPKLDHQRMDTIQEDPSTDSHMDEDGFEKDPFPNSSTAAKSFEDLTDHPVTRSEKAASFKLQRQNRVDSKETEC

Row | pIC50 [1] | pIC50 [2] | pIC50 [3] | pIC50 [4] | pIC50 (Interstitial collagenase) | pIC50 [5] | pIC50 [6] | pIC50 [7] | pIC50 [8] | pIC50 [10] | pIC50 [11] | pIC50 [12] | Compound | Activity [9] | Activity (SK-OV-3) | Activity (A2780)
1 | 7.37 | < 5.00 | 4.96 | 5.02 | 3.40 | 6.08 | 3.98 | 5.86 | 5.68 | 5.09 | < 5.00 | 5.39 | O=C(NCC[C@@H](NS(=O)(=O)c1ccc(OCc2cc(Br)cc(Br)c2)cc1)C(=O)NO)OCc1ccccc1 | Non-toxic | Non-toxic | Non-toxic
2 | 6.98 | < 5.00 | 4.29 | < 5.00 | < 3.30 | 6.08 | 3.95 | < 5.00 | 5.28 | 4.41 | < 5.00 | 5.76 | O=C(CNS(=O)(=O)c1ccc(OCc2cc(Br)cc(Br)c2)cc1)NO | Non-toxic | Non-toxic | Non-toxic

From ChEMBL document CHEMBL2429772, “Selective arylsulfonamide inhibitors of ADAM-17: hit optimization and activity in ovarian cancer cell models” (J Med Chem, 2013)
